# Tests used:
# Mus musculus [1] = assay: Antiinflammatory activity in ICR mouse model of carrageenan-induced paw edema assessed as paw edema inhibition rate at 50 mg/kg, po pretreated with compound followed by carrageenan challenge and measured after 2 hrs post-treatment by dial thickness gage; type: functional
# How it was run: (§1)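 ICR male mice, 8 per group, randomized, acclimated at least one week, 12 h light/dark, 22 ± 1 °C. Dosed intragastrically at 25, 50 or 100 mg/kg; indomethacin 22 mg/kg i.g. as reference; olive oil as vehicle. 30 min later, 1% fresh carrageenan in saline injected subplantar into right hind paw. Paw thickness read by dial gauge before injection and at 1, 2, 3 and 4 h; percent increase over pre-injection value.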
# Mus musculus [2] = assay: Antiinflammatory activity in ICR mouse model of carrageenan-induced paw edema assessed as paw edema inhibition rate at 50 mg/kg, po pretreated with compound followed by carrageenan challenge and measured after 3 hrs post-treatment by dial thickness gage; type: functional; how it was run: as §1
# Mus musculus [3] = assay: Antiinflammatory activity in mouse model of xylene-induced ear swelling assessed as inhibition of swelling by measuring weight of the ear at 100 mg/kg, ig pretreated for 90 mins followed by xylene challenge and measured after 30 mins relative to control; type: functional; conditions: po, 2 h, time 120 min
# How it was run: (§2)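 Xylene ear swelling in mice. Test compounds 100 mg/kg i.g., naproxen 150 mg/kg i.g., all suspended in 0.5% CMC-Na; vehicle group got CMC-Na alone. 90 min after dosing, 25 ul xylene applied to both surfaces of right ear; left ear unstimulated. Killed 30 min later; 8 mm punches from both ears weighed; swelling taken against left ear weight.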
# Mus musculus [4] = assay: Analgesic activity in mouse model of acetic-acid-induced writhing assessed as inhibition of writhing numbers at 70 mg/kg, po pretreated with compound followed by acetic acid challenge and measured after 30 mins relative to control; type: functional; conditions: 0.5 h
# How it was run: (§3)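 Acetic acid writhing in mice. Oral dosing (70 mg/kg test compounds or limonin; 200 mg/kg aspirin); vehicle controls got 0.5% CMC-Na. 30 min later 0.6% acetic acid, 10 ml/kg i.p. Each animal held in its own box and observed for 15 min; writhing and stretching counted; result as percent change from vehicle writhing controls.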
# Mus musculus [5] = assay: Antiinflammatory activity in ICR mouse model of carrageenan-induced paw edema assessed as paw edema inhibition rate at 50 mg/kg, po pretreated with compound followed by carrageenan challenge and measured after 1 hr post-treatment by dial thickness gage; type: functional; how it was run: as §1
# Mus musculus [6] = assay: Antiinflammatory activity in ICR mouse model of carrageenan-induced paw edema assessed as paw edema inhibition rate at 100 mg/kg, po pretreated with compound followed by carrageenan challenge and measured after 2 hrs post-treatment by dial thickness gage; type: functional; how it was run: as §1
# Mus musculus [7] = assay: Antiinflammatory activity in ICR mouse model of carrageenan-induced paw edema assessed as paw edema inhibition rate at 100 mg/kg, po pretreated with compound followed by carrageenan challenge and measured after 3 hrs post-treatment by dial thickness gage; type: functional; how it was run: as §1
# Mus musculus [8] = assay: Antiinflammatory activity in ICR mouse model of carrageenan-induced paw edema assessed as paw edema inhibition rate at 25 mg/kg, po pretreated with compound followed by carrageenan challenge and measured after 3 hrs post-treatment by dial thickness gage; type: functional; how it was run: as §1
# Mus musculus [9] = assay: Antiinflammatory activity in ICR mouse model of carrageenan-induced paw edema assessed as paw edema inhibition rate at 100 mg/kg, po pretreated with compound followed by carrageenan challenge and measured after 1 hr post-treatment by dial thickness gage; type: functional; how it was run: as §1
# Mus musculus [10] = assay: Antiinflammatory activity in ICR mouse model of carrageenan-induced paw edema assessed as paw edema inhibition rate at 25 mg/kg, po pretreated with compound followed by carrageenan challenge and measured after 1 hr post-treatment by dial thickness gage; type: functional; how it was run: as §1
# Mus musculus [11] = assay: Antiinflammatory activity in mouse model of xylene-induced ear swelling assessed as inhibition of swelling by measuring weight of the ear at 100 mg/kg, ig pretreated for 90 mins followed by xylene challenge and measured after 30 mins relative to deoxy-limonin; type: functional; conditions: time 120 min, 2 h; how it was run: as §2
# Mus musculus [12] = assay: Antiinflammatory activity in po dosed ICR mouse model of carrageenan-induced paw edema assessed as paw edema inhibition rate pretreated with compound followed by carrageenan challenge and measured after 4 hrs post-treatment by dial thickness gage; type: functional, organism-based; conditions: dose mg/kg 25-100, time 4.0 hrs; how it was run: as §1
# Mus musculus [13] = assay: Antiinflammatory activity in ICR mouse model of carrageenan-induced paw edema assessed as paw edema inhibition rate at 25 mg/kg, po pretreated with compound followed by carrageenan challenge and measured after 4 hrs post-treatment by dial thickness gage; type: functional; conditions: 2 h, dose mg/kg 25-100; how it was run: as §1
# Mus musculus [14] = assay: Antiinflammatory activity in ICR mouse model of carrageenan-induced paw edema assessed as paw edema inhibition rate at 100 mg/kg, po pretreated with compound followed by carrageenan challenge and measured after 4 hrs post-treatment by dial thickness gage; type: functional; how it was run: as §1
# Mus musculus [15] = assay: Antiinflammatory activity in ICR mouse model of carrageenan-induced paw edema assessed as paw edema inhibition rate at 25 mg/kg, po pretreated with compound followed by carrageenan challenge and measured after 2 hrs post-treatment by dial thickness gage; type: functional; how it was run: as §1
# Mus musculus [16] = assay: Antiinflammatory activity in ICR mouse model of carrageenan-induced paw edema assessed as paw edema inhibition rate at 50 mg/kg, ig pretreated with compound followed by carrageenan challenge and measured after 4 hrs post-treatment by dial thickness gage; type: functional; conditions: po; how it was run: as §1
# Mus musculus [17] = assay: Analgesic activity in mouse model of acetic-acid-induced writhing assessed as inhibition of writhing numbers at 200 mg/kg, po pretreated with compound followed by acetic acid challenge and measured after 30 mins relative to control; type: functional; conditions: 0.5 h; how it was run: as §3
# Mus musculus [18] = species on record: Mus musculus; assay: animal or person; conditions: po, 2 h, read-out: INH
# Mus musculus [19] = assay: Antiinflammatory activity in ICR mouse model of carrageenan-induced paw edema assessed as paw edema inhibition rate at 22 mg/kg, po pretreated with compound followed by carrageenan challenge and measured after 2 hrs post-treatment by dial thickness gage; type: functional; how it was run: as §1
# Mus musculus [20] = assay: Antiinflammatory activity in ICR mouse model of carrageenan-induced paw edema assessed as paw edema inhibition rate at 22 mg/kg, po pretreated with compound followed by carrageenan challenge and measured after 4 hrs post-treatment by dial thickness gage; type: functional; how it was run: as §1
# Mus musculus [21] = assay: Antiinflammatory activity in ICR mouse model of carrageenan-induced paw edema assessed as paw edema inhibition rate at 22 mg/kg, po pretreated with compound followed by carrageenan challenge and measured after 3 hrs post-treatment by dial thickness gage; type: functional; how it was run: as §1
# Mus musculus [22] = assay: Antiinflammatory activity in ICR mouse model of carrageenan-induced paw edema assessed as paw edema inhibition rate at 22 mg/kg, po pretreated with compound followed by carrageenan challenge and measured after 1 hr post-treatment by dial thickness gage; type: functional; how it was run: as §1
smiles,measurement,setting,value
CC1(C)O[C@H]2CC(=O)OC[C@]23[C@H]2CC[C@@]4(C)[C@H](c5ccoc5)OC(=O)[C@H]5O[C@]54[C@]2(C)C(=O)C[C@@H]13 [LIMONIN],inhibition in vivo at 50 mg/kg,Mus musculus [1],22%
same,inhibition in vivo at 50 mg/kg,Mus musculus [2],26.3%
same,inhibition in vivo at 100 mg/kg,Mus musculus [3],14.4%
same,inhibition in vivo at 70 mg/kg,Mus musculus [4],44.2%
same,inhibition in vivo at 50 mg/kg,Mus musculus [5],57.3%
COc1cccc(CCNCCC2OC(C)(C)[C@@H]3CC(=O)[C@@]4(C)C5=CC(=O)O[C@@H](c6ccoc6)[C@]5(C)CC[C@@H]4C23CO)c1 (stereo partly drawn),inhibition in vivo at 100 mg/kg,Mus musculus [6],65.3%
same,inhibition in vivo at 100 mg/kg,Mus musculus [7],35.3%
same,inhibition in vivo at 25 mg/kg,Mus musculus [8],12%
same,inhibition in vivo at 50 mg/kg,Mus musculus [1],27.3%
same,inhibition in vivo at 100 mg/kg,Mus musculus [9],59.8%
same,inhibition in vivo at 25 mg/kg,Mus musculus [10],51.5%
same,fold change (FC),Mus musculus [11],5
same,inhibition,Mus musculus [12],Dose-dependent effect
same,inhibition in vivo at 50 mg/kg,Mus musculus [2],24.1%
same,inhibition in vivo at 25 mg/kg,Mus musculus [13],5.43%
same,inhibition in vivo at 100 mg/kg,Mus musculus [14],27.5%
same,inhibition in vivo at 25 mg/kg,Mus musculus [15],17.6%
same,inhibition in vivo at 100 mg/kg,Mus musculus [3],51.5%
same,inhibition in vivo at 70 mg/kg,Mus musculus [4],52.6%
same,inhibition in vivo at 50 mg/kg,Mus musculus [5],55.6%
CC1(C)OC(CCNCCc2ccc(F)cc2)C2(CO)[C@H]3CC[C@]4(C)C(=CC(=O)O[C@H]4c4ccoc4)[C@]3(C)C(=O)C[C@@H]12 (stereo partly drawn),inhibition in vivo at 100 mg/kg,Mus musculus [3],30%
same,inhibition in vivo at 70 mg/kg,Mus musculus [4],30.1%
CC1(C)OC2CCN(Cc3ccc(F)cc3)CC23[C@H]2CC[C@]4(C)C(=CC(=O)O[C@H]4c4ccoc4)[C@]2(C)C(=O)C[C@@H]13 (stereo partly drawn),inhibition in vivo at 100 mg/kg,Mus musculus [3],28%
same,inhibition in vivo at 70 mg/kg,Mus musculus [4],40.3%
CC1(C)OC(CCNCCc2ccc(F)cc2)C2(CO)[C@H]3CC[C@@]4(C)[C@H](c5ccoc5)OC(=O)[C@H]5O[C@]54[C@]3(C)C(=O)C[C@@H]12 (stereo partly drawn),inhibition in vivo at 100 mg/kg,Mus musculus [3],16.1%
same,inhibition in vivo at 70 mg/kg,Mus musculus [4],55.8%
COc1ccc(CNCCC2OC(C)(C)[C@@H]3CC(=O)[C@]4(C)[C@H](CC[C@@]5(C)[C@H](c6ccoc6)OC(=O)[C@H]6O[C@]654)C23CO)cc1 (stereo partly drawn),inhibition in vivo at 100 mg/kg,Mus musculus [6],62%
same,inhibition in vivo at 100 mg/kg,Mus musculus [7],41.4%
same,inhibition in vivo at 25 mg/kg,Mus musculus [8],9.77%
same,inhibition in vivo at 50 mg/kg,Mus musculus [1],33.3%
same,inhibition in vivo at 100 mg/kg,Mus musculus [9],54.5%
same,inhibition in vivo at 50 mg/kg,Mus musculus [16],15.6%
same,inhibition in vivo at 25 mg/kg,Mus musculus [10],43.4%
same,inhibition,Mus musculus [12],Dose-dependent effect
same,inhibition in vivo at 50 mg/kg,Mus musculus [2],17.5%
same,inhibition in vivo at 25 mg/kg,Mus musculus [13],5.75%
same,inhibition in vivo at 100 mg/kg,Mus musculus [14],32%
same,inhibition in vivo at 25 mg/kg,Mus musculus [15],24.6%
same,inhibition in vivo at 100 mg/kg,Mus musculus [3],27.3%
same,inhibition in vivo at 70 mg/kg,Mus musculus [4],81.5%
same,inhibition in vivo at 50 mg/kg,Mus musculus [5],44.6%
CC(=O)Oc1ccccc1C(=O)O [ASPIRIN],inhibition in vivo at 200 mg/kg,Mus musculus [17],51.5%
CC1(C)O[C@H]2CC(=O)OC[C@@]23[C@H]1CC(=O)[C@@]1(C)C2=CC(=O)O[C@@H](c4ccoc4)[C@]2(C)CC[C@@H]13,inhibition in vivo at 100 mg/kg,Mus musculus [3],11.2%
same,inhibition in vivo at 70 mg/kg,Mus musculus [4],22.6%
COc1ccc(CCNCCC2OC(C)(C)[C@@H]3CC(=O)[C@@]4(C)C5=CC(=O)O[C@@H](c6ccoc6)[C@]5(C)CC[C@@H]4C23CO)cc1OC (stereo partly drawn),inhibition in vivo at 100 mg/kg,Mus musculus [3],37.9%
same,inhibition in vivo at 70 mg/kg,Mus musculus [4],52.6%
COc1ccc2cc([C@H](C)C(=O)O)ccc2c1 [NAPROXEN],inhibition in vivo at 150 mg/kg,Mus musculus [18],25%
COc1ccc(CN2CCC3OC(C)(C)[C@@H]4CC(=O)[C@@]5(C)C6=CC(=O)O[C@@H](c7ccoc7)[C@]6(C)CC[C@@H]5C34C2)cc1 (stereo partly drawn),inhibition in vivo at 100 mg/kg,Mus musculus [3],32.5%
same,inhibition in vivo at 70 mg/kg,Mus musculus [4],40%
COc1ccc2c(c1)c(CC(=O)O)c(C)n2C(=O)c1ccc(Cl)cc1 [INDOMETHACIN],inhibition in vivo at 22 mg/kg,Mus musculus [19],60%
same,inhibition in vivo at 22 mg/kg,Mus musculus [20],64.8%
same,inhibition in vivo at 22 mg/kg,Mus musculus [21],64.9%
same,inhibition in vivo at 22 mg/kg,Mus musculus [22],47.5%
CC1(C)OC(CCNCc2ccc(F)cc2)C2(CO)[C@H]3CC[C@]4(C)C(=CC(=O)O[C@H]4c4ccoc4)[C@]3(C)C(=O)C[C@@H]12 (stereo partly drawn),inhibition in vivo at 100 mg/kg,Mus musculus [3],29.5%
same,inhibition in vivo at 70 mg/kg,Mus musculus [4],37%
COc1ccc(CCNCCC2OC(C)(C)[C@@H]3CC(=O)[C@]4(C)[C@H](CC[C@@]5(C)[C@H](c6ccoc6)OC(=O)[C@H]6O[C@]654)C23CO)cc1OC (stereo partly drawn),inhibition in vivo at 100 mg/kg,Mus musculus [3],26.7%
same,inhibition in vivo at 70 mg/kg,Mus musculus [4],11.2%
CC1(C)OC(CCNCc2ccc(F)cc2)C2(CO)[C@H]3CC[C@@]4(C)[C@H](c5ccoc5)OC(=O)[C@H]5O[C@]54[C@]3(C)C(=O)C[C@@H]12 (stereo partly drawn),inhibition in vivo at 100 mg/kg,Mus musculus [3],27.4%
same,inhibition in vivo at 70 mg/kg,Mus musculus [4],63.8%
COc1ccc(CNCCC2OC(C)(C)[C@@H]3CC(=O)[C@@]4(C)C5=CC(=O)O[C@@H](c6ccoc6)[C@]5(C)CC[C@@H]4C23CO)cc1 (stereo partly drawn),inhibition in vivo at 100 mg/kg,Mus musculus [3],24.8%
same,inhibition in vivo at 70 mg/kg,Mus musculus [4],29.7%
COc1cccc(CCNCCC2OC(C)(C)[C@@H]3CC(=O)[C@]4(C)[C@H](CC[C@@]5(C)[C@H](c6ccoc6)OC(=O)[C@H]6O[C@]654)C23CO)c1 (stereo partly drawn),inhibition in vivo at 100 mg/kg,Mus musculus [3],17%
same,inhibition in vivo at 70 mg/kg,Mus musculus [4],58.7%

# Source: ChEMBL document CHEMBL4699426, “A practical synthesis of amino limonin/deoxylimonin derivatives as effective mitigators against inflammation and nociception” (2020)
